≈ marks a conversion by molar mass, not a printed value. Starred links: 1 amine or outer side, 2 acyl side, 3 side chain; linkers in the order of their positions; H or OH if unused. Non-standard residues stand in square brackets, D forms with d. Residues, ends and D or L forms follow the SMILES beside them. Dab(3S-OH) = NC[C@H](O)[C@H](N)C(=O)O; X1 = O=C([C@@H](CCCO)N[*:1])[*:2]; ΔZArg = N=C(N)NCC/C=C(\N)C(=O)O Where only a bound is given, the exact number is not on record here.

The target of one experiment is Bacterial 70S ribosome. The experiment in a line: Inhibition of ribosome-mediated translation in Cell-free Escherichia coli protein synthesis system using pCmGFP as plasmid incubated at 30 degreeC measured every 20 mins by invitro coupled transcription-translation system based fluorescence analysis. Format: subcellular. The procedure, abridged: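 E. coli cell-free coupled transcription-translation; template was gfp amplified from pCmGFP and cloned into pEXP5-CT, 1 µg plasmid DNA added to start each reaction. Feed buffer added at 30 min. Run at 30 °C, fluorescence (ex 475/em 520 nm) read every 20 min. IC50 taken from the signal 1 h after feed buffer addition.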

For experiment [1], the system named is Escherichia coli. The experiment in a line: Antibacterial activity against wild type Escherichia coli ATCC 25922 by CLSI based broth microdilution method. It is filed as functional. The procedure, abridged:
(§1)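 MIC read by CLSI broth microdilution (M07-A10) from direct colony suspension inocula. Reference strains came from ATCC: wild-type E. coli ATCC 25922 and K. pneumoniae ATCC 13883. An efflux-defective ΔtolC E. coli isogenic to ATCC 25922 was also used.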

The test system of experiment [2] is Escherichia coli. Briefly: Antibacterial activity against efflux-defective (deltatolC) Escherichia coli ATCC 25922 by broth microdilution method. It is filed as functional. In outline:
as §1

Experiment [3] concerns Klebsiella pneumoniae. The experiment in a line: Antibacterial activity against wild type Klebsiella pneumoniae ATCC 13883 by CLSI based broth microdilution method. Format: functional. The procedure, abridged: as §1
Experiment [4] has as its system Escherichia coli. Briefly: Antibacterial activity against Escherichia coli by CLSI based broth microdilution method. Format: functional. In outline: as §1
Experiment [5] deals with Klebsiella pneumoniae. Briefly: Antibacterial activity against Klebsiella pneumoniae by CLSI based broth microdilution method. It is filed as functional. The procedure, abridged:
as §1

`C[C@H](NC(=O)[C@H](CCN)NC(=O)[C@@H](N)CCCCN)C(=O)NCC(=O)N[C@H](CCCN)C(=O)N1CCC[C@H]1C(=O)N[C@@H](Cc1c[nH]cn1)C(=O)N[C@@H](CCCCN)C(=O)N/C(=C\CCNC(=N)N)C(=O)O` had an IC50 on Bacterial 70S ribosome of 17 µM.

For the molecule `CNCCC[C@@H](NC(=O)CNC(=O)[C@H](C)NC(=O)[C@@H](NC(=O)[C@@H](N)CCCCN)[C@@H](O)CN)C(=O)N1CCC[C@H]1C(=O)N[C@@H](Cc1c[nH]cn1)C(=O)N[C@@H](CCCCN)C(=O)N/C(=C\CCNC(=N)N)C(=O)O`, the IC50 against Bacterial 70S ribosome was over 40 µM.

With `C[C@H](N)CC[C@@H](NC(=O)CNC(=O)[C@H](C)NC(=O)[C@@H](NC(=O)[C@@H](N)CCCCN)[C@@H](O)CN)C(=O)N1CCC[C@H]1C(=O)N[C@@H](Cc1c[nH]cn1)C(=O)N[C@@H](CCCCN)C(=O)N/C(=C\CCNC(=N)N)C(=O)O`, the IC50 against Bacterial 70S ribosome was 17.9 µM.

As for `CNC[C@H](O)[C@H](NC(=O)[C@@H](N)CCCCN)C(=O)N[C@@H](C)C(=O)NCC(=O)N[C@H](CCCN)C(=O)N1CCC[C@H]1C(=O)N[C@@H](Cc1c[nH]cn1)C(=O)N[C@@H](CCCCN)C(=O)N/C(=C\CCNC(=N)N)C(=O)O`, the half-inhibitory concentration (IC50) against Bacterial 70S ribosome was 3.2 µM. The MIC turned out to be 64 µg/mL (≈ 61.8 µM) in the experiment on Escherichia coli [1], 64 µg/mL (≈ 61.8 µM) against Escherichia coli [2] and 32 µg/mL (≈ 30.9 µM) in the experiment with Klebsiella pneumoniae [3].

In the case of `C[C@H](NC(=O)[C@@H](NC(=O)[C@@H](N)CCCCN)[C@@H](O)CN)C(=O)NCC(=O)N[C@H](CC[C@@H](C)N)C(=O)N1CCC[C@H]1C(=O)N[C@@H](Cc1c[nH]cn1)C(=O)N[C@@H](CCCCN)C(=O)N/C(=C\CCNC(=N)N)C(=O)O`, the IC50 at Bacterial 70S ribosome is over 40 µM.

`C[C@H](NC(=O)[C@@H](NC(=O)[C@@H](N)CCCCN)[C@@H](O)CN)C(=O)NCC(=O)N[C@H](CCN)C(=O)N1CCC[C@H]1C(=O)N[C@@H](Cc1c[nH]cn1)C(=O)N[C@@H](CCCCN)C(=O)N/C(=C\CCNC(=N)N)C(=O)O`: the IC50 against Bacterial 70S ribosome came to 36.3 µM.

`C[C@H](NC(=O)[C@@H](NC(=O)[C@@H](N)CCCCN)[C@@H](O)[C@H](C)N)C(=O)NCC(=O)N[C@H](CCCN)C(=O)N1CCC[C@H]1C(=O)N[C@@H](Cc1c[nH]cn1)C(=O)N[C@@H](CCCCN)C(=O)N/C(=C\CCNC(=N)N)C(=O)O` had an IC50 at Bacterial 70S ribosome of over 40 µM.

Turning to `C[C@H](NC(=O)[C@@H](NC(=O)[C@@H](N)CCCCN)[C@@H](O)CN)C(=O)NCC(=O)N[C@H](CCCCN)C(=O)N1CCC[C@H]1C(=O)N[C@@H](Cc1c[nH]cn1)C(=O)N[C@@H](CCCCN)C(=O)N/C(=C\CCNC(=N)N)C(=O)O`, the half-maximal inhibitory concentration (IC50) at Bacterial 70S ribosome was over 40 µM.

The molecule `CC(=O)NCCC[C@@H](NC(=O)CNC(=O)[C@H](C)NC(=O)[C@@H](NC(=O)[C@@H](N)CCCCN)[C@@H](O)CN)C(=O)N1CCC[C@H]1C(=O)N[C@@H](Cc1c[nH]cn1)C(=O)N[C@@H](CCCCN)C(=O)N/C(=C\CCNC(=N)N)C(=O)O` returned a half-inhibitory concentration (IC50) against Bacterial 70S ribosome of over 40 µM.

In the case of `CCCC[C@@H](NC(=O)CNC(=O)[C@H](C)NC(=O)[C@@H](NC(=O)[C@@H](N)CCCCN)[C@@H](O)CN)C(=O)N1CCC[C@H]1C(=O)N[C@@H](Cc1c[nH]cn1)C(=O)N[C@@H](CCCCN)C(=O)N/C(=C\CCNC(=N)N)C(=O)O`, on Bacterial 70S ribosome, the concentration for half-maximal inhibition (IC50) is over 40 µM.

With `C[C@H](NC(=O)[C@@H](NC(=O)[C@@H](N)CCCCN)[C@@H](O)CCN)C(=O)NCC(=O)N[C@H](CCCN)C(=O)N1CCC[C@H]1C(=O)N[C@@H](Cc1c[nH]cn1)C(=O)N[C@@H](CCCCN)C(=O)N/C(=C\CCNC(=N)N)C(=O)O`, on Bacterial 70S ribosome, the IC50 is 14.4 µM.

At Bacterial 70S ribosome, `C[C@H](NC(=O)[C@@H](NC(=O)[C@@H](N)CCCCN)[C@H](C)O)C(=O)NCC(=O)N[C@H](CCCN)C(=O)N1CCC[C@H]1C(=O)N[C@@H](Cc1c[nH]cn1)C(=O)N[C@@H](CCCCN)C(=O)N/C(=C\CCNC(=N)N)C(=O)O` registered a half-inhibitory concentration (IC50) of over 40 µM.

At Bacterial 70S ribosome, `C[C@H](NC(=O)[C@@H](NC(=O)[C@@H](N)CCCCN)[C@@H](C)CN)C(=O)NCC(=O)N[C@H](CCCN)C(=O)N1CCC[C@H]1C(=O)N[C@@H](Cc1c[nH]cn1)C(=O)N[C@@H](CCCCN)C(=O)N/C(=C\CCNC(=N)N)C(=O)O` registered a half-maximal inhibitory concentration (IC50) of 26.7 µM.

For the molecule `C[C@H](NC(=O)[C@@H](NC(=O)[C@@H](N)CCCCN)[C@@H](O)CN)C(=O)NCC(=O)N[C@H](CCCN)C(=O)N1CCC[C@H]1C(=O)N[C@@H](Cc1cnc[nH]1)C(=O)N[C@@H](CCCCN)C(=O)N/C(=C\CCNC(=N)N)C(=O)O`, the IC50 at Bacterial 70S ribosome turned out to be 0.5 µM. In addition, the MIC in the experiment on Escherichia coli [1] was 8 µg/mL (≈ 7.83 µM); against Escherichia coli [2] it was 8 µg/mL (≈ 7.83 µM); in the experiment on Klebsiella pneumoniae [3], 4 µg/mL (≈ 3.92 µM). Moreover, the figures for the MIC90 in the experiment with Escherichia coli [4] and in the experiment with Klebsiella pneumoniae [5] were 32 µg/mL (≈ 31.3 µM) and 8 µg/mL (≈ 7.83 µM), respectively.

In turn, `C[C@H](NC(=O)[C@H](CO)NC(=O)[C@@H](N)CCCCN)C(=O)NCC(=O)N[C@H](CCCN)C(=O)N1CCC[C@H]1C(=O)N[C@@H](Cc1c[nH]cn1)C(=O)N[C@@H](CCCCN)C(=O)N/C(=C\CCNC(=N)N)C(=O)O` registered an IC50 on Bacterial 70S ribosome of over 40 µM.

`C[C@H](NC(=O)[C@@H](NC(=O)[C@@H](N)CCCCN)[C@@H](O)CN)C(=O)NCC(=O)N[C@](C)(CCCN)C(=O)N1CCC[C@H]1C(=O)N[C@@H](Cc1c[nH]cn1)C(=O)N[C@@H](CCCCN)C(=O)N/C(=C\CCNC(=N)N)C(=O)O` yielded an IC50 against Bacterial 70S ribosome of 18.1 µM.

Consider `C[C@H](NC(=O)[C@@H](NC(=O)[C@@H](N)CCCCN)[C@@H](O)C(C)(C)N)C(=O)NCC(=O)N[C@H](CCCN)C(=O)N1CCC[C@H]1C(=O)N[C@@H](Cc1c[nH]cn1)C(=O)N[C@@H](CCCCN)C(=O)N/C(=C\CCNC(=N)N)C(=O)O`, for which the concentration for half-maximal inhibition (IC50) at Bacterial 70S ribosome is over 40 µM.

At Bacterial 70S ribosome, `C[C@H](NC(=O)[C@@H](NC(=O)[C@@H](N)CCCCN)[C@H](O)CN)C(=O)NCC(=O)N[C@H](CCCN)C(=O)N1CCC[C@H]1C(=O)N[C@@H](Cc1c[nH]cn1)C(=O)N[C@@H](CCCCN)C(=O)N/C(=C\CCNC(=N)N)C(=O)O` registered an IC50 of over 40 µM.

In turn, `C[C@H](NC(=O)[C@@H](NC(=O)[C@@H](N)CCCCN)[C@@H](O)[C@@H](C)N)C(=O)NCC(=O)N[C@H](CCCN)C(=O)N1CCC[C@H]1C(=O)N[C@@H](Cc1c[nH]cn1)C(=O)N[C@@H](CCCCN)C(=O)N/C(=C\CCNC(=N)N)C(=O)O` came in with a half-inhibitory concentration (IC50) against Bacterial 70S ribosome of 10 µM.

`C[C@H](NC(=O)[C@@H](NC(=O)[C@@H](N)CCCCN)[C@@H](O)CN)C(=O)NCC(=O)N[C@H](CCCO)C(=O)N1CCC[C@H]1C(=O)N[C@@H](Cc1c[nH]cn1)C(=O)N[C@@H](CCCCN)C(=O)N/C(=C\CCNC(=N)N)C(=O)O` (H-K[Dab(3S-OH)]AG[X1]PHK[ΔZArg]-OH): the half-inhibitory concentration (IC50) against Bacterial 70S ribosome came to 1.3 µM. Moreover, the MIC in the experiment with Escherichia coli [1], against Escherichia coli [2] and with Klebsiella pneumoniae [3] was over 64 µg/mL each time.

The molecule `CO[C@@H](CN)[C@H](NC(=O)[C@@H](N)CCCCN)C(=O)N[C@@H](C)C(=O)NCC(=O)N[C@H](CCCN)C(=O)N1CCC[C@H]1C(=O)N[C@@H](Cc1c[nH]cn1)C(=O)N[C@@H](CCCCN)C(=O)N/C(=C\CCNC(=N)N)C(=O)O` came in with an IC50 at Bacterial 70S ribosome of over 40 µM.

For the origin of these results see ChEMBL document CHEMBL4725223, “Structure-activity relationship studies on the inhibition of the bacterial translation of novel Odilorhabdins analogues” (Bioorg Med Chem, 2020).
